Reference: PMC3516907 (ChemMedChem, 2010)

Experiments:
[1] = test system: endogenous ER in MCF7 breast cancer cells; assay: ER degradation in MCF7 cells by western blotting; format: cell-based, human; conditions: with/without proteasome inhibitor epoxomicin (Fig 3B)
How it was run: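 MCF7 cells at 70% confluence, held at least 24 h in RPMI with 5% charcoal-dextran FBS, were treated 48 h (DMSO vehicle). Lysis was 1 h on ice in Tris/NaCl/NP40/Triton X-100 buffer with protease inhibitors, with Bradford protein assay. Equal protein ran on 10% SDS-PAGE and was blotted to PVDF. Anti-ER was applied overnight at 4°C, secondary 1 h at room temperature. Detection was ECL/film, reprobed for β-actin loading.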

ER in MCF7 cells = assay: ER degradation in MCF7 cells by immunofluorescence; format: cell-based, human
How it was run: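 MCF7 cells were grown on ethanol/UV-sterilised coverslips for 24 h, then switched to phenol-red-free RPMI with 5% charcoal/dextran-treated FBS. Compounds were diluted in this medium from a DMSO vehicle and applied for 48 h. Cells were fixed in 4% PFA, permeabilised with 0.2% Triton X-100, and blocked in 10% goat serum/0.1% BSA in PBST. Staining used anti-ER with an Alexa Fluor 488 secondary and DAPI mounting, imaged by inverted fluorescence microscopy.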

Compound	proteasome dependence of ER degradation (western blot) [1]	ER signal by immunofluorescence on co-treatment with epoxomicin (ER in MCF7 cells; 48h, 25 μM PROTACs or 10 nM E2 plus epoxomicin (Fig 3A bottom row))	ER signal (green, FITC) by immunofluorescence vs DMSO control (ER in MCF7 cells; 48h treatment, 25 μM PROTACs, 10 nM E2 (Fig 3A top row))
C[C@]12CC[C@@H]3c4ccc(O)cc4CC[C@H]3[C@@H]1CC[C@@H]2O [E2, 17β-estradiol]	confirmed via western blotting	blocked by co-treatment with epoxomicin	
-Leu-Ala-Pro^OHTyr-Ile-Bzl [PROTAC 24]	confirmed via western blotting		attenuation of ER signal (green) was observed
